# Measured values published in publication PMC4024982 (International Journal of Nanomedicine, 2014).
# Legend:
# Assay type in all cases: in vivo, Sprague Dawley rats
# caspase-8 = test: Immunofluorescence staining of knee joint sections; conditions: 6 weeks after injection; diffuse positive staining in control
# How it was run: (§1)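 OA knees in female 12-week-old SD rats (ACL/MCL transection plus medial meniscectomy), injected intra-articularly with 0.2 mL at 3 weeks post-surgery, uninjected controls. Joints harvested 6 weeks post-injection and formalin-fixed. Sections immunostained for MMP-9, caspase-8, TIMP-1 and collagen II using Alexa Fluor 488/594 secondary antibodies, DAPI counterstain, then examined by fluorescence microscopy.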
# TIMP-1 = test: Immunofluorescence staining of knee joint sections; conditions: 6 weeks after injection; diffuse positive staining in control
# How it was run: as §1
# [1] = system: rat knee osteoarthritis model; test: Micro-CT analysis of OA knee joints; conditions: 6 weeks after injection
# How it was run: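 Hind limbs from OA rats (female, 12-week-old SD; ACL/MCL transection with medial meniscectomy) given 0.2 mL intra-articular injection 3 weeks post-surgery, or left uninjected. Harvested 6 weeks post-injection and formalin-fixed. Micro-CT: 80 kVp, 500 μA, 0.21 s scan, 30 calibrations, 30.74 mm fields of view. BMD measured at the lateral femoral condyle. OA graded semiquantitatively by osteophytes and joint destruction.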
# [2] = system: rat knee osteoarthritis model; test: Histological analysis, modified Mankin scoring; conditions: 6 weeks after injection; scale 0–4; negative control 2.5±0.3
substance,measurement,setting,value
"Ac-KLDLKLDLKLDL-NH2 [SAP, Ac-KLDLKLDLKLDL-NH2]",caspase-8 immunofluorescence staining,caspase-8,decreased expression
same,TIMP-1 immunofluorescence staining,TIMP-1,decreased expression
same,"bone mineral density (lateral femoral condyle, micro-CT)","[1]; control 1,067.0±12.2","1,033.3±17.4"
same,Number of animals in each osteoarthritis grade: Grade 1,[1]; micro-CT,1
same,Number of animals in each osteoarthritis grade: Grade 2,[1]; micro-CT,0
same,Number of animals in each osteoarthritis grade: Grade 3,[1]; micro-CT,2
same,Number of animals in each osteoarthritis grade: Grade 4,[1]; micro-CT,1
same,Alcian blue staining component of modified Mankin score (proteoglycan content),[2],0.5±0.3
